Reference: ChEMBL document CHEMBL1944532, “Synthesis and evaluation of anticancer activity of some novel 6-aryl-2-(p-sulfamylphenyl)-pyridazin-3(2H)-ones” (Eur J Med Chem, 2012)
Active and inactive are the calls of the source. The calls are words filed in the database; no cut-off is given here.

Tests used:
DU-145 = test: Cytotoxicity against human DU145 cells assessed as cell growth at 10 uM after 48 hrs by SRB assay; type: functional; details: DU-145, 48 h, read-out: Activity
How it was run: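 NCI primary single-dose screen at 10^-5 M against the ~60 human tumour cell line panel. Cells grown in RPMI-1640 with 5% fetal calf serum and 2 mM L-glutamine and pre-incubated 24 h before compound addition. Compound added from DMSO solution with 48 h exposure. Growth read by sulforhodamine B protein staining.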

SNB-19 = test: Cytotoxicity against human SNB19 cells assessed as cell growth at 10 uM after 48 hrs by SRB assay; type: functional; details: SNB-19, 48 h, read-out: Activity
How it was run: (§1)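 NCI primary one-dose screen at 10^-5 M against the full panel of about 60 human tumour cell lines, run to the NCI Drug Evaluation Branch protocol.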

CAKI-1 = test: Cytotoxicity against human Caki1 cells after 48 hrs by SRB assay; type: functional; details: CAKI-1, 48 h
How it was run: (§2)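 NCI ~60-line panel in RPMI-1640 with 5% fetal calf serum and 2 mM L-glutamine, pre-incubated 24 h. Compound in DMSO tested at five 10-fold concentrations (10^-4 to 10^-8 M) with 48 h continuous exposure. Growth measured by sulforhodamine B protein assay. GI50 (50% net growth inhibition), TGI (total inhibition) and LC50 (50% net cell death) derived from dose-response.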

MDA-MB-435 = test: Cytotoxicity against human MDA-MB-435 cells assessed as cell growth at 10 uM after 48 hrs by SRB assay; type: functional; details: MDA-MB-435, 48 h, read-out: Activity
How it was run: (§3)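 NCI primary single-dose screen at 10^-5 M against the full panel of about 60 human tumor cell lines. Cells were in RPMI-1640 with 5% fetal calf serum and 2 mM L-glutamine and preincubated 24 h. Compound was given in DMSO with 48 h exposure. Growth was estimated by sulforhodamine B protein assay.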

OVCAR-3 [1] = test: Cytotoxicity against human OVCAR3 cells assessed as cell growth at 10 uM after 48 hrs by SRB assay; type: functional; details: OVCAR-3, 48 h, read-out: Activity; how it was run: as §3
BT-549 = test: Cytotoxicity against human BT549 cells after 48 hrs by SRB assay; type: functional; details: BT-549, 48 h; how it was run: as §2
SW-620 = test: Cytotoxicity against human SW620 cells after 48 hrs by SRB assay; type: functional; details: SW-620, 48 h
How it was run: (§4)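 NCI 60-cell-line five-dose screen. Cells were grown in 1640 medium with 5% fetal calf serum and 2 mM L-glutamine, with inoculum density set by cell line, and pre-incubated 24 h. Compound in DMSO was added at 10^-4 to 10^-8 M (10-fold steps) with 48 h continuous exposure. Growth was read by SRB protein assay, and GI50, TGI and LC50 were derived from dose-response.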

OVCAR-5 = test: Antitumor activity against human OVCAR5 cells implanted in mouse dosed qd for 4 days by formazan dye-based hollow fiber assay; type: functional, organism-based
How it was run: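 Cells grown inside polyvinylidene fluoride hollow fibers; each line implanted into both intraperitoneal and subcutaneous compartments in mice. Compound given ip at two doses on a QD x 4 schedule. Fibers then recovered and viable cell mass measured by formazan dye conversion. Scored 2 per dose giving ≥50% reduction in viable cell mass (%T/C 50).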

MDA-MB-468 = test: Cytotoxicity against human MDA-MB-468 cells assessed as cell growth at 10 uM after 48 hrs by SRB assay; type: functional; details: MDA-MB-468, 48 h, read-out: Activity; how it was run: as §3
RXF 393 = test: Cytotoxicity against human RXF393 cells assessed as cell growth at 10 uM after 48 hrs by SRB assay; type: functional; details: RXF 393, 48 h, read-out: Activity; how it was run: as §3
NCI-H23 = test: Cytotoxicity against human NCI-H23 cells assessed as cell growth at 10 uM after 48 hrs by SRB assay; type: functional; details: NCI-H23, 48 h, read-out: Activity; how it was run: as §3
OVCAR-3 [2] = test: Cytotoxicity against human OVCAR3 cells after 48 hrs by SRB assay; type: functional; details: OVCAR-3, 48 h
How it was run: (§5)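 NCI five-dose screen on the ~60-line human tumor panel. Cells grown in RPMI-1640 with 5% fetal calf serum and 2 mM L-glutamine, seeded at line-dependent density and preincubated 24 h. Compound added from DMSO at 10-fold dilutions from 10^-4 to 10^-8 M, continuous exposure 48 h. Growth read by sulforhodamine B protein stain. GI50, TGI and LC50 derived per line.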

NCI-H522 = test: Cytotoxicity against human NCI-H522 cells assessed as cell growth at 10 uM after 48 hrs by SRB assay; type: functional; details: NCI-H522, 48 h, read-out: Activity; how it was run: as §3
MDA-MB-231 = test: Cytotoxicity against human MDA-MB-231/ATCC cells after 48 hrs by SRB assay; type: functional; details: MDA-MB-231, 48 h; how it was run: as §5
T47D = test: Cytotoxicity against human T47D cells after 48 hrs by SRB assay; type: functional; how it was run: as §4
IGROV-1 = test: Cytotoxicity against human IGROV1 cells after 48 hrs by SRB assay; type: functional; details: IGROV-1, 48 h; how it was run: as §2
SK-OV-3 = test: Cytotoxicity against human SKOV3 cells after 48 hrs by SRB assay; type: functional; details: SK-OV-3, 48 h; how it was run: as §4
SK-MEL-5 [3] = test: Cytotoxicity against human SK-MEL-5 cells assessed as cell growth at 10 uM after 48 hrs by SRB assay; type: functional; details: SK-MEL-5, 48 h, read-out: Activity; how it was run: as §1
HCC 2998 = test: Cytotoxicity against human HCC2998 cells after 48 hrs by SRB assay; type: functional; details: HCC 2998, 48 h; how it was run: as §2
NCI-H226 = test: Cytotoxicity against human NCI-H226 cells after 48 hrs by SRB assay; type: functional; details: NCI-H226, 48 h; how it was run: as §5
K562 = test: Cytotoxicity against human K562 cells after 48 hrs by SRB assay; type: functional; details: K562, 48 h; how it was run: as §2
SK-MEL-5 [4] = test: Cytotoxicity against human SK-MEL-5 cells after 48 hrs by SRB assay; type: functional; details: SK-MEL-5, 48 h; how it was run: as §4

For `CCc1ccc(-c2ccc(=O)n(-c3ccc(S(N)(=O)=O)cc3)n2)cc1`, the growth at 10 µM (DU-145) was 59.6%, the growth at 10 µM (SNB-19) was 57.6% and the LC50 (concentration causing 50% net cell death) (CAKI-1) was over 100 µM. The GI50 (CAKI-1; read-out: GI50) was 2.73 µM, the GI50 (CAKI-1; read-out: pGI50 (converted)) was 2.75 µM and the TGI (CAKI-1; read-out: pTGI) was over 100 µM. The growth at 10 µM (MDA-MB-435) was -17.9%, the growth at 10 µM (OVCAR-3 [1]) was -56.8% and the LC50 (BT-549) was 85.1 µM. The GI50 (BT-549; read-out: GI50) was 0.756 µM, the GI50 (BT-549; read-out: pGI50 (converted)) was 0.759 µM and the TGI (BT-549; read-out: pTGI (converted)) was 17.8 µM. The LC50 (SW-620) was over 100 µM, the GI50 (SW-620; read-out: GI50) was 0.454 µM and the GI50 (SW-620; read-out: pGI50 (converted)) was 0.457 µM. For the same compound, the TGI (SW-620; read-out: pTGI) was over 100 µM, the Activity (OVCAR-5) was “inactive” and the growth at 10 µM (MDA-MB-468) was 7.89%. The growth at 10 µM (RXF 393) was -31.8%, the growth at 10 µM (NCI-H23) was 59.9% and the LC50 (OVCAR-3 [2]) was over 100 µM. For the same compound, the GI50 (OVCAR-3 [2]; read-out: GI50) was 0.429 µM, the GI50 (OVCAR-3 [2]; read-out: pGI50 (converted)) was 0.427 µM and the TGI (OVCAR-3 [2]; read-out: pTGI) was over 100 µM. The growth at 10 µM (NCI-H522) was -33.6%, the LC50 (MDA-MB-231) was over 100 µM and the GI50 (MDA-MB-231; read-out: GI50) was 12.1 µM. The GI50 (MDA-MB-231; read-out: pGI50 (converted)) was 12 µM, the TGI (MDA-MB-231; read-out: pTGI) was over 100 µM and the LC50 (T47D) was over 100 µM. It also gave a GI50 (T47D; read-out: GI50) of 2.56 µM, a GI50 (T47D; read-out: pGI50 (converted)) of 2.57 µM and a TGI (T47D; read-out: pTGI) of over 100 µM. It also gave an LC50 (IGROV-1) of over 100 µM, a GI50 (IGROV-1; read-out: GI50) of 3.81 µM and a GI50 (IGROV-1; read-out: pGI50 (converted)) of 3.8 µM. For the same compound, the TGI (IGROV-1; read-out: pTGI) was over 100 µM, the LC50 (SK-OV-3) was over 100 µM and the GI50 (SK-OV-3; read-out: GI50) was 4.02 µM. The GI50 (SK-OV-3; read-out: pGI50 (converted)) was 3.98 µM, the TGI (SK-OV-3; read-out: pTGI) was over 100 µM and the growth at 10 µM (SK-MEL-5 [3]) was 12.9%. For the same compound, the LC50 (HCC 2998) was over 100 µM, the GI50 (HCC 2998; read-out: GI50) was 2.62 µM and the GI50 (HCC 2998; read-out: pGI50 (converted)) was 2.63 µM. For the same compound, the TGI (HCC 2998; read-out: pTGI) was over 100 µM, the LC50 (NCI-H226) was over 100 µM and the GI50 (NCI-H226; read-out: GI50) was 13.5 µM. The GI50 (NCI-H226; read-out: pGI50 (converted)) was 13.5 µM, the TGI (NCI-H226; read-out: pTGI) was over 100 µM and the GI50 (K562; read-out: GI50) was 0.257 µM. For the same compound, the GI50 (K562; read-out: pGI50 (converted)) was 0.257 µM, the CC50 (K562; read-out: pLC50 (the source's name) (converted)) was over 100 µM and the TGI (K562; read-out: pTGI) was over 100 µM. For the same compound, the LC50 (SK-MEL-5 [4]) was over 100 µM, the GI50 (SK-MEL-5 [4]; read-out: GI50) was 0.453 µM and the GI50 (SK-MEL-5 [4]; read-out: pGI50 (converted)) was 0.457 µM. The TGI (SK-MEL-5 [4]; read-out: pTGI (converted)) was 7.59 µM.
